Measured values published in ChEMBL document CHEMBL1137436, “Development of Tyrocidine A analogues with improved antibacterial activity” (2007).
In brackets after ≈: the same amount, converted by molar mass. Where a SMILES comes first, the peptide text is derived from it. [ ]: non-standard residue; d: D form. Orn = NCCC[C@H](N)C(=O)O

Experiments:
Staphylococcus aureus [1] = assay: Antibacterial activity against methicillin-resistant Staphylococcus aureus ATCC 33592 in presence of 25 mg/L calcium by microdilution method; format: functional
Procedure, shortened: (§1)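 CLSI broth microdilution in cation-adjusted Mueller-Hinton broth (CAMHB); compounds dissolved in CAMHB or a little DMSO then broth. Overnight cultures suspended in saline to 0.5 McFarland, diluted 1:100 in CAMHB and added to wells of diluted compound. Drug-free wells subcultured quantitatively for actual colony counts. Calcium at 25 or 50 mg/L as the line states.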

Staphylococcus aureus [2] = assay: Antibacterial activity against methicillin-susceptible Staphylococcus aureus ATCC 29213 in presence of 25 mg/L calcium by microdilution method; format: functional; procedure, shortened: as §1
Enterococcus faecalis [3] = assay: Antibacterial activity against Enterococcus faecalis ATCC 29212 in presence of 25 mg/L calcium by microdilution method; format: functional; procedure, shortened: as §1
Escherichia coli [4] = assay: Antibacterial activity against Escherichia coli ATCC 25922 in presence of 25 mg/L calcium by microdilution method; format: functional
Procedure, shortened: (§2)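 CLSI broth microdilution MIC. Compounds dissolved in cation-adjusted Mueller-Hinton broth (CAMHB), or in a little DMSO then broth. Overnight cultures suspended in saline to 0.5 McFarland, diluted 1:100 in CAMHB, added to wells of diluted compound. Drug-free wells quantitatively subcultured to confirm actual colony counts. Calcium at 25 or 50 mg/L.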

[5] = tested on: Staphylococcus epidermidis; assay: Antibacterial activity against methicillin-resistant Staphylococcus epidermidis MRL 19010 in presence of 25 mg/L calcium by microdilution method; format: functional; procedure, shortened: as §1
Enterococcus faecalis [6] = assay: Antibacterial activity against vancomycin-resistant Enterococcus faecalis MRL 17001 in presence of 25 mg/L calcium by microdilution method; format: functional; procedure, shortened: as §1
Bacillus subtilis [7] = assay: Antibacterial activity against Bacillus subtilis MRL 18734 in presence of 25 mg/L calcium by microdilution method; format: functional; procedure, shortened: as §2
Bacillus cereus [8] = assay: Antibacterial activity against Bacillus cereus MRL 18731 in presence of 25 mg/L calcium by microdilution method; format: functional; procedure, shortened: as §2
Enterococcus faecalis [9] = assay: Antibacterial activity against Enterococcus faecalis ATCC 29212 in presence of 50 mg/L calcium by microdilution method; format: functional; procedure, shortened: as §1
Escherichia coli [10] = assay: Antibacterial activity against Escherichia coli ATCC 25922 in presence of 50 mg/L calcium by microdilution method; format: functional; procedure, shortened: as §2
[11] = tested on: Staphylococcus epidermidis; assay: Antibacterial activity against methicillin-resistant Staphylococcus epidermidis MRL 19010 in presence of 50 mg/L calcium by microdilution method; format: functional; procedure, shortened: as §1
Enterococcus faecalis [12] = assay: Antibacterial activity against vancomycin-resistant Enterococcus faecalis MRL 17001 in presence of 50 mg/L calcium by microdilution method; format: functional; procedure, shortened: as §1
Bacillus subtilis [13] = assay: Antibacterial activity against Bacillus subtilis MRL 18734 in presence of 50 mg/L calcium by microdilution method; format: functional
Procedure, shortened: (§3)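 CLSI broth microdilution. Compounds dissolved in cation-adjusted Mueller-Hinton broth (CAMHB), or in a small amount of DMSO followed by broth. Overnight cultures suspended in saline to 0.5 McFarland, diluted 1:100 in CAMHB and added to wells of diluted compound. Drug-free wells subcultured quantitatively to give actual colony counts. Calcium tested at 50 mg/L, alongside the standard 25 mg/L.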

Bacillus cereus [14] = assay: Antibacterial activity against Bacillus cereus MRL 18731 in presence of 50 mg/L calcium by microdilution method; format: functional; procedure, shortened: as §3
Staphylococcus aureus [15] = assay: microbe, parasite or virus in culture; details: ATCC 33592
Staphylococcus aureus [16] = assay: microbe, parasite or virus in culture; details: ATCC 29213

Row | SMILES | MIC (Staphylococcus aureus [1]) | MIC (Staphylococcus aureus [2]) | MIC (Enterococcus faecalis [3]) | MIC (Escherichia coli [4]) | MIC [5] | MIC (Enterococcus faecalis [6]) | MIC (Bacillus subtilis [7]) | MIC (Bacillus cereus [8]) | MIC (Enterococcus faecalis [9]) | MIC (Escherichia coli [10]) | MIC [11] | MIC (Enterococcus faecalis [12]) | MIC (Bacillus subtilis [13]) | MIC (Bacillus cereus [14]) | MIC (Staphylococcus aureus [15]) | MIC (Staphylococcus aureus [16])
1 | CC(C)C[C@@H]1NC(=O)[C@H](CCCN)NC(=O)[C@H](C(C)C)NC(=O)[C@H](Cc2c(F)c(F)c(F)c(F)c2F)NC(=O)[C@H](CCC(N)=O)NC(=O)[C@H](CC(N)=O)NC(=O)[C@@H](Cc2ccccc2)NC(=O)[C@H](Cc2ccccc2)NC(=O)[C@@H]2CCCN2C(=O)[C@@H](Cc2ccccc2)NC1=O | 16 µg/mL | 16 µg/mL | 2 µg/mL | > 256 µg/mL | 2 µg/mL | 2 µg/mL | 8 µg/mL | 8 µg/mL | – | – | – | – | – | – | – | –
2 | CC(C)C[C@@H]1NC(=O)[C@H](CCCN)NC(=O)[C@H](C(C)C)NC(=O)[C@H](Cc2ccc(O)cc2)NC(=O)[C@H](CCCCN)NC(=O)[C@H](CC(N)=O)NC(=O)[C@@H](CCCCN)NC(=O)[C@H](Cc2c(F)c(F)c(F)c(F)c2F)NC(=O)[C@@H]2CCCN2C(=O)[C@@H](Cc2ccccc2)NC1=O | 8 µg/mL | 8 µg/mL | 16 µg/mL | 32 µg/mL | 4 µg/mL | 4 µg/mL | 2 µg/mL | 4 µg/mL | – | – | – | – | – | – | – | –
3 | CC(C)C[C@@H]1NC(=O)[C@H](CCCN)NC(=O)[C@H](C(C)C)NC(=O)[C@H](Cc2ccc(O)cc2)NC(=O)[C@H](CCCCN)NC(=O)[C@H](CC(N)=O)NC(=O)[C@@H](Cc2ccccc2)NC(=O)[C@H](Cc2c(F)c(F)c(F)c(F)c2F)NC(=O)[C@@H]2CCCN2C(=O)[C@@H](Cc2ccccc2)NC1=O | 8 µg/mL | 16 µg/mL | 4 µg/mL | > 256 µg/mL | 4 µg/mL | 4 µg/mL | 8 µg/mL | 8 µg/mL | – | – | – | – | – | – | – | –
4 | CC(C)C[C@@H]1NC(=O)[C@H](CCCN)NC(=O)[C@H](C(C)C)NC(=O)[C@H](Cc2ccc(O)cc2)NC(=O)[C@H](CCC(N)=O)NC(=O)[C@H](CC(N)=O)NC(=O)[C@@H](CCCCN)NC(=O)[C@H](Cc2ccccc2)NC(=O)[C@@H]2CCCN2C(=O)[C@@H](Cc2ccccc2)NC1=O | 64 µg/mL | 32 µg/mL | 64 µg/mL | 128 µg/mL | 32 µg/mL | 32 µg/mL | 16 µg/mL | 64 µg/mL | – | – | – | – | – | – | – | –
5 | CC(C)C[C@@H]1NC(=O)[C@H](CCCN)NC(=O)[C@H](C(C)C)NC(=O)[C@H](Cc2ccc(O)cc2)NC(=O)[C@H](CCC(N)=O)NC(=O)[C@H](CC(N)=O)NC(=O)[C@@H](Cc2ccccc2)NC(=O)[C@H](Cc2c(F)c(F)c(F)c(F)c2F)NC(=O)[C@@H]2CCCN2C(=O)[C@@H](Cc2ccccc2)NC1=O | 16 µg/mL | 8 µg/mL | 4 µg/mL | > 256 µg/mL | 8 µg/mL | 8 µg/mL | 4 µg/mL | 4 µg/mL | – | – | – | – | – | – | – | –
6 | CC(C)C[C@@H]1NC(=O)[C@H](CCCN)NC(=O)[C@H](C(C)C)NC(=O)[C@H](Cc2ccc(O)cc2)NC(=O)[C@H](CCCCN)NC(=O)[C@H](CC(N)=O)NC(=O)[C@@H](Cc2ccccc2)NC(=O)[C@H](Cc2ccccc2)NC(=O)[C@@H]2CCCN2C(=O)[C@@H](Cc2ccccc2)NC1=O (cyclo(F[dF]NKYV[Orn]L[dF]P)) | 4 µg/mL | 4 µg/mL | 2 µg/mL | 128 µg/mL | 2 µg/mL | 2 µg/mL | 2 µg/mL | 2 µg/mL | – | – | – | – | – | – | – | –
7 | CCCCCCCCCC(=O)N[C@@H](Cc1c[nH]c2ccccc12)C(=O)N[C@H](CC(N)=O)C(=O)N[C@@H](CC(=O)O)C(=O)N[C@@H]1C(=O)NCC(=O)N[C@@H](CCCN)C(=O)N[C@@H](CC(=O)O)C(=O)N[C@H](C)C(=O)N[C@@H](CC(=O)O)C(=O)NCC(=O)N[C@H](CO)C(=O)N[C@@H]([C@H](C)CC(=O)O)C(=O)N[C@@H](CC(=O)c2ccccc2N)C(=O)O[C@@H]1C | 1 µg/mL | 1 µg/mL | 1 µg/mL | > 128 µg/mL | 1 µg/mL | 2 µg/mL | 1 µg/mL | 0.5 µg/mL | 1 µg/mL | > 128 µg/mL | 0.5 µg/mL | 1 µg/mL | 0.25 µg/mL | 0.25 µg/mL | 0.25 µg/mL (≈ 0.154 µM) | 0.25 µg/mL (≈ 0.154 µM)
8 | CC(C)C[C@@H]1NC(=O)[C@H](CCCN)NC(=O)[C@H](C(C)C)NC(=O)[C@H](Cc2ccc(O)cc2)NC(=O)[C@H](CCC(N)=O)NC(=O)[C@H](CC(N)=O)NC(=O)[C@@H](Cc2ccccc2)NC(=O)[C@H](Cc2ccccc2)NC(=O)[C@@H]2CCCN2C(=O)[C@@H](Cc2ccccc2)NC1=O [TYROCIDINE A] (cyclo(F[dF]NQYV[Orn]L[dF]P)) | 32 µg/mL | 32 µg/mL | 16 µg/mL | > 128 µg/mL | 16 µg/mL | 16 µg/mL | 16 µg/mL | 16 µg/mL | – | – | – | – | – | – | – | –
9 | CC(C)C[C@@H]1NC(=O)[C@H](CCCN)NC(=O)[C@H](C(C)C)NC(=O)[C@H](Cc2c(F)c(F)c(F)c(F)c2F)NC(=O)[C@H](CCC(N)=O)NC(=O)[C@H](CC(N)=O)NC(=O)[C@@H](Cc2ccccc2)NC(=O)[C@H](Cc2c(F)c(F)c(F)c(F)c2F)NC(=O)[C@@H]2CCCN2C(=O)[C@@H](Cc2ccccc2)NC1=O | > 256 µg/mL | > 256 µg/mL | 32 µg/mL | > 256 µg/mL | 256 µg/mL | 32 µg/mL | 128 µg/mL | 256 µg/mL | – | – | – | – | – | – | – | –
10 | CC(C)C[C@@H]1NC(=O)[C@H](CCCN)NC(=O)[C@H](C(C)C)NC(=O)[C@H](Cc2ccc(O)cc2)NC(=O)[C@H](CCCCN)NC(=O)[C@H](CC(N)=O)NC(=O)[C@@H](CCCCN)NC(=O)[C@H](Cc2ccccc2)NC(=O)[C@@H]2CCCN2C(=O)[C@@H](Cc2ccccc2)NC1=O | 16 µg/mL | 16 µg/mL | 32 µg/mL | 32 µg/mL | 4 µg/mL | 8 µg/mL | 2 µg/mL | 16 µg/mL | – | – | – | – | – | – | – | –
